Test results published in ChEMBL document CHEMBL4732237, “Discovery of 4-alkoxy-2-aryl-6,7-dimethoxyquinolines as a new class of topoisomerase I inhibitors endowed with potent in vitro anticancer activity” (2021).

What was measured:
Type in all cases: functional
Settings in all cases: read-out: GI
NCI-H226 = assay: Growth inhibition of human NCI-H226 cells at 10 uM incubated for 48 hrs by sulforhodamine B assay relative to control
How it was run: (§1)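 NCI one-dose screen. Cells grown in RPMI 1640 with 5% FBS and 2 mM L-glutamine, plated and incubated 24 h at 37 °C, 5% CO2. DMSO-dissolved drug added, then 48 h further incubation. Adherent cells fixed with cold TCA, suspension cells fixed after settling. Stained with 0.4% SRB, absorbance read at 515 nm. Reported as percent growth relative to no-drug control and time-zero cell number.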

NCI-H460 = assay: Growth inhibition of human NCI-H460 cells at 10 uM incubated for 48 hrs by sulforhodamine B assay relative to control; how it was run: as §1
HOP-62 = assay: Growth inhibition of human HOP-62 cells at 10 uM incubated for 48 hrs by sulforhodamine B assay relative to control
How it was run: (§2)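 NCI-60 single-dose screen. Cells were grown in RPMI 1640 with 5% FBS and 2 mM L-glutamine and plated 24 h before drug addition. Compound was added at one concentration in DMSO-derived medium and incubated for 48 h at 37 °C in 5% CO2. Read-out was SRB protein stain at 515 nm. Result is percent growth versus the no-drug control and the time-zero cell count; values below 0 indicate lethality.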

SK-MEL-5 = assay: Growth inhibition of human SK-MEL-5 cells at 10 uM incubated for 48 hrs by sulforhodamine B assay relative to control; how it was run: as §1
NCI-H322M = assay: Growth inhibition of human NCI-H322M cells at 10 uM incubated for 48 hrs by sulforhodamine B assay relative to control; how it was run: as §1
NCI/ADR-RES = assay: Growth inhibition of human NCI/ADR-RES cells at 10 uM incubated for 48 hrs by sulforhodamine B assay relative to control; how it was run: as §1
MOLT-4 = assay: Growth inhibition of human MOLT-4 cells at 10 uM incubated for 48 hrs by sulforhodamine B assay relative to control; how it was run: as §1
SK-MEL-2 = assay: Growth inhibition of human SK-MEL-2 cells at 10 uM incubated for 48 hrs by sulforhodamine B assay relative to control; how it was run: as §1
OVCAR-4 = assay: Growth inhibition of human OVCAR-4 cells at 10 uM incubated for 48 hrs by sulforhodamine B assay relative to control; how it was run: as §1
MDA-MB-435 = assay: Growth inhibition of human MDA-MB-435 cells at 10 uM incubated for 48 hrs by sulforhodamine B assay relative to control; how it was run: as §2
T47D = assay: Growth inhibition of human T47D cells at 10 uM incubated for 48 hrs by sulforhodamine B assay relative to control
How it was run: (§3)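 NCI one-dose screen across a 59-line panel. Cells were grown in RPMI 1640 with 5% FBS and 2 mM L-glutamine, plated and pre-incubated 24 h, then exposed to drug for 48 h at 37 °C, 5% CO2. Adherent cells were fixed with cold TCA (10% final), stained with 0.4% SRB in 1% acetic acid and read at 515 nm. Result is percent growth relative to no-drug control and time-zero cell count.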

HL-60(TB) = assay: Growth inhibition of human HL-60(TB) cells at 10 uM incubated for 48 hrs by sulforhodamine B assay relative to control
How it was run: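 NCI-60 one-dose screen: same culture, 48 h drug exposure and SRB read-out. Reported as percent growth relative to no-drug control and to time-zero cell number; 0–100 means growth inhibition, below 0 means lethality.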

MDA-MB-468 = assay: Growth inhibition of human MDA-MB-468 cells at 10 uM incubated for 48 hrs by sulforhodamine B assay relative to control; how it was run: as §2
IGROV-1 = assay: Growth inhibition of human IGROV-1 cells at 10 uM incubated for 48 hrs by sulforhodamine B assay relative to control; how it was run: as §2
BT-549 = assay: Growth inhibition of human BT-549 cells at 10 uM incubated for 48 hrs by sulforhodamine B assay relative to control; how it was run: as §2
KM12 = assay: Growth inhibition of human KM12 cells at 10 uM incubated for 48 hrs by sulforhodamine B assay relative to control; how it was run: as §2
SK-MEL-28 = assay: Growth inhibition of human SK-MEL-28 cells at 10 uM incubated for 48 hrs by sulforhodamine B assay relative to control; how it was run: as §1
Hs-578T = assay: Growth inhibition of human HS-578T cells at 10 uM incubated for 48 hrs by sulforhodamine B assay relative to control; how it was run: as §2
SF-268 = assay: Growth inhibition of human SF-268 cells at 10 uM incubated for 48 hrs by sulforhodamine B assay relative to control; how it was run: as §1
MDA-MB-231 = assay: Growth inhibition of human MDA-MB-231 cells at 10 uM incubated for 48 hrs by sulforhodamine B assay relative to control; how it was run: as §2
Malme-3M = assay: Growth inhibition of human Malme-3M cells at 10 uM incubated for 48 hrs by sulforhodamine B assay relative to control; how it was run: as §1
UACC-257 = assay: Growth inhibition of human UACC-257 cells at 10 uM incubated for 48 hrs by sulforhodamine B assay relative to control; how it was run: as §3
SW-620 = assay: Growth inhibition of human SW-620 cells at 10 uM incubated for 48 hrs by sulforhodamine B assay relative to control; how it was run: as §3
A498 = assay: Growth inhibition of human A498 cells at 10 uM incubated for 48 hrs by sulforhodamine B assay relative to control; how it was run: as §3
COLO 205 = assay: Growth inhibition of human COLO 205 cells at 10 uM incubated for 48 hrs by sulforhodamine B assay relative to control; how it was run: as §2
SN12C = assay: Growth inhibition of human SN12C cells at 10 uM incubated for 48 hrs by sulforhodamine B assay relative to control; how it was run: as §1
SNB-19 = assay: Growth inhibition of human SNB-19 cells at 10 uM incubated for 48 hrs by sulforhodamine B assay relative to control; how it was run: as §1
MCF7 = assay: Growth inhibition of human MCF7 cells at 10 uM incubated for 48 hrs by sulforhodamine B assay relative to control; how it was run: as §2
HOP-92 = assay: Growth inhibition of human HOP-92 cells at 10 uM incubated for 48 hrs by sulforhodamine B assay relative to control; how it was run: as §2
EKVX = assay: Growth inhibition of human EKVX cells at 10 uM incubated for 48 hrs by sulforhodamine B assay relative to control; how it was run: as §2
PC-3 = assay: Growth inhibition of human PC-3 cells at 10 uM incubated for 48 hrs by sulforhodamine B assay relative to control; how it was run: as §1
NCI-H23 = assay: Growth inhibition of human NCI-H23 cells at 10 uM incubated for 48 hrs by sulforhodamine B assay relative to control; how it was run: as §1
NCI-H522 = assay: Growth inhibition of human NCI-H522 cells at 10 uM incubated for 48 hrs by sulforhodamine B assay relative to control; how it was run: as §1
SF-539 = assay: Growth inhibition of human SF-539 cells at 10 uM incubated for 48 hrs by sulforhodamine B assay relative to control; how it was run: as §1
U-251 = assay: Growth inhibition of human U-251 cells at 10 uM incubated for 48 hrs by sulforhodamine B assay relative to control; how it was run: as §3

| SMILES | inhibition of growth at 10 µM (NCI-H226) [%] | inhibition of growth at 10 µM (NCI-H460) [%] | inhibition of growth at 10 µM (HOP-62) [%] | inhibition of growth at 10 µM (SK-MEL-5) [%] | inhibition of growth at 10 µM (NCI-H322M) [%] | inhibition of growth at 10 µM (NCI/ADR-RES) [%] | inhibition of growth at 10 µM (MOLT-4) [%] | inhibition of growth at 10 µM (SK-MEL-2) [%] | inhibition of growth at 10 µM (OVCAR-4) [%] | inhibition of growth at 10 µM (MDA-MB-435) [%] | inhibition of growth at 10 µM (T47D) [%] | inhibition of growth at 10 µM (HL-60(TB)) [%] | inhibition of growth at 10 µM (MDA-MB-468) [%] | inhibition of growth at 10 µM (IGROV-1) [%] | inhibition of growth at 10 µM (BT-549) [%] | inhibition of growth at 10 µM (KM12) [%] | inhibition of growth at 10 µM (SK-MEL-28) [%] | inhibition of growth at 10 µM (Hs-578T) [%] | inhibition of growth at 10 µM (SF-268) [%] | inhibition of growth at 10 µM (MDA-MB-231) [%] | other results |
| --- | --- | --- | --- | --- | --- | --- | --- | --- | --- | --- | --- | --- | --- | --- | --- | --- | --- | --- | --- | --- | --- |
| COc1cc2nc(-c3ccc(C(F)(F)F)cc3)cc(OCCN3CCCCC3)c2cc1OC | 13 | 13 | 13 | 13 | 13 | 13 | 13 | 13 | 13 | 13 | 13 | 13 | 13 | 13 | 13 | 13 | 13 | 13 | 13 | 13 | inhibition of growth at 10 µM (Malme-3M): 13%; inhibition of growth at 10 µM (UACC-257): 13%; inhibition of growth at 10 µM (SW-620): 13%; inhibition of growth at 10 µM (A498): 13%; inhibition of growth at 10 µM (COLO 205): 13%; inhibition of growth at 10 µM (SN12C): 13%; inhibition of growth at 10 µM (SNB-19): 13%; inhibition of growth at 10 µM (MCF7): 13%; inhibition of growth at 10 µM (HOP-92): 13%; inhibition of growth at 10 µM (EKVX): 13%; inhibition of growth at 10 µM (PC-3): 13%; inhibition of growth at 10 µM (NCI-H23): 13%; inhibition of growth at 10 µM (NCI-H522): 13%; inhibition of growth at 10 µM (SF-539): 13%; inhibition of growth at 10 µM (U-251): 13% |
| COc1cc2nc(-c3ccc(C(F)(F)F)cc3)cc(OCCN3CCC(O)CC3)c2cc1OC | 13 | 13 | 13 | 13 | 13 | 13 | 13 | 13 | 13 | 13 | 13 | 13 | 13 | 13 | 13 | 13 | 13 | 13 | 13 | 13 | inhibition of growth at 10 µM (Malme-3M): 13%; inhibition of growth at 10 µM (UACC-257): 13%; inhibition of growth at 10 µM (SW-620): 13%; inhibition of growth at 10 µM (A498): 13%; inhibition of growth at 10 µM (COLO 205): 13%; inhibition of growth at 10 µM (SN12C): 13%; inhibition of growth at 10 µM (SNB-19): 13%; inhibition of growth at 10 µM (MCF7): 13%; inhibition of growth at 10 µM (HOP-92): 13%; inhibition of growth at 10 µM (EKVX): 13%; inhibition of growth at 10 µM (PC-3): 13%; inhibition of growth at 10 µM (NCI-H23): 13%; inhibition of growth at 10 µM (NCI-H522): 13%; inhibition of growth at 10 µM (SF-539): 13%; inhibition of growth at 10 µM (U-251): 13% |
| COc1cc2nc(-c3ccc(Cl)cc3)cc(OCCCN3CCOCC3)c2cc1OC | 62 | 62 | 62 | 62 | 62 | 62 | 62 | 62 | 62 | 62 | 62 | 62 | 62 | 62 | 62 | 62 | 62 | 62 | 62 | 62 | inhibition of growth at 10 µM (Malme-3M): 62%; inhibition of growth at 10 µM (UACC-257): 62%; inhibition of growth at 10 µM (SW-620): 62%; inhibition of growth at 10 µM (A498): 62%; inhibition of growth at 10 µM (COLO 205): 62%; inhibition of growth at 10 µM (SN12C): 62%; inhibition of growth at 10 µM (SNB-19): 62%; inhibition of growth at 10 µM (MCF7): 62%; inhibition of growth at 10 µM (HOP-92): 62%; inhibition of growth at 10 µM (EKVX): 62%; inhibition of growth at 10 µM (PC-3): 62%; inhibition of growth at 10 µM (NCI-H23): 62%; inhibition of growth at 10 µM (NCI-H522): 62%; inhibition of growth at 10 µM (SF-539): 62%; inhibition of growth at 10 µM (U-251): 62% |
